Laboratory results published in ChEMBL document CHEMBL3259753, “Synthesis, structure-activity relationships and biological evaluation of dehydroandrographolide and andrographolide derivatives as novel anti-hepatitis B virus agents” (Bioorg Med Chem Lett, 2014).

Tests used:
[1] = Selectivity index, ratio of CC50 for human HepG2.2.15 cells to IC50 for HBV infected in human HepG2.2.15 cells assessed as inhibition of DNA replication; format: functional
Hepatitis B virus [2] = test: Antiviral activity against HBV infected in human HepG2.2.15 cells assessed as inhibition of DNA replication; format: functional, organism-based; settings: HepG2 2.2.15
[3] = Octanol-water partition coefficient, log P of the compound at 30 degC by HPLC analysis; format: physicochemical
Outline: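 Shake-flask method: solutes equilibrated between octanol and water. Compound concentration in the octanol phase determined by HPLC. LogP determined at 30 °C.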

[4] = Cytotoxicity against human HepG2.2.15 cells by MTT assay; format: cell-based, HepG2 2.2.15
[5] = Selectivity index, ratio of CC50 for human HepG2.2.15 cells to IC50 for HBV infected in human HepG2.2.15 cells assessed as inhibition of hepatitis B e antigen secretion; format: functional
Hepatitis B virus [6] = test: Antiviral activity against HBV infected in human HepG2.2.15 cells assessed as inhibition of hepatitis B e antigen secretion by ELISA; format: functional, organism-based; settings: HepG2 2.2.15
[7] = Selectivity index, ratio of CC50 for human HepG2.2.15 cells to IC50 for HBV infected in human HepG2.2.15 cells assessed as inhibition of hepatitis B surface antigen secretion; format: functional
Hepatitis B virus [8] = test: Antiviral activity against HBV infected in human HepG2.2.15 cells assessed as inhibition of hepatitis B surface antigen secretion by ELISA; format: functional, organism-based; settings: HepG2 2.2.15

SMILES	IC50 (Hepatitis B virus [2]) [µM]	logP ([3]; read-out: logP)	IC50 (Hepatitis B virus [6]) [µM]	IC50 (Hepatitis B virus [8]) [µM]	logP [3]	Ratio CC50/IC50 [1]	CC50 [4] [µM]	Ratio CC50/IC50 [5]	Ratio CC50/IC50 [7]
C=C1CC[C@@H]2[C@](C)(COC(C)=O)[C@H](OC(C)=O)CC[C@@]2(C)[C@@H]1C/C=C1\C=COC1=O	39.6	–	260	251	–	7.6	297	1.1	1.2
C=C1CC[C@@H]2[C@](C)(COC(C)=O)[C@H](O)CC[C@@]2(C)[C@@H]1C/C=C1\C=COC1=O	44.1	–	289	280	–	7.6	334	1.1	1.2
C=C1CC[C@@H]2[C@](C)(COC(=O)c3cccs3)[C@H](OC(=O)c3cccs3)CC[C@@]2(C)[C@@H]1/C=C/C1=CCOC1=O	185	–	822	1450	–	>8.3	> 1540	>1.8	>1
C=C1CC[C@@H]2[C@](C)(CO)[C@H](O)CC[C@@]2(C)[C@@H]1/C=C/C1=CCOC1=O	22.6	–	–	–	1.44	8.7	197	–	–
C=C1CC[C@@H]2[C@](C)(COC(=O)c3cccnc3)[C@H](O)CC[C@@]2(C)[C@@H]1/C=C/C1=CCOC1=O	22.1	–	63.5	40	–	5.1	113	1.8	2.8
C=C1CC[C@@H]2[C@](C)(COC(=O)c3cccs3)[C@H](O)CC[C@@]2(C)[C@@H]1/C=C/C1=CCOC1=O	22.1	–	29.2	162	–	25.2	557	19.1	3.4
C=C1CC[C@@H]2[C@](C)(COC(=O)/C=C/c3ccccc3)[C@H](O)CC[C@@]2(C)[C@@H]1/C=C/C1=CCOC1=O	14.6	–	28.9	18	–	15.5	183	6.3	10.2

The next lines start with results.

IC50 (Hepatitis B virus [2]) [µM]	logP ([3]; read-out: logP)	IC50 (Hepatitis B virus [6]) [µM]	IC50 (Hepatitis B virus [8]) [µM]	logP [3]	SMILES	Ratio CC50/IC50 [1]	CC50 [4] [µM]	Ratio CC50/IC50 [5]	Ratio CC50/IC50 [7]
54.1	0.52	–	–	–	C=C1CC[C@@H]2[C@](C)(CO)[C@H](O)CC[C@@]2(C)[C@@H]1C/C=C1/C(=O)OC[C@H]1O [ANDROGRAPHOLIDE]	3.7	198	–	–
44.4	–	241	318	–	C=C1CC[C@@H]2[C@](C)(CO)[C@H](OC(C)=O)CC[C@@]2(C)[C@@H]1C/C=C1\C=COC1=O	19.6	872	3.6	2.7
154	–	860	74	–	C=C1CC[C@@H]2[C@](C)(CO)[C@H](O)CC[C@@]2(C)[C@@H]1/C=C/C1=CC(CO)(CO)OC1=O	6.2	954	1.1	13
9.3	–	77.5	19.2	–	C=C1CC[C@@H]2[C@](C)(COC(=O)c3ccco3)[C@H](O)CC[C@@]2(C)[C@@H]1/C=C/C1=CCOC1=O	9.9	92	1.2	4.6
10.3	1.78	201	–	–	C=C1CC[C@@H]2[C@](C)(COC(=O)/C=C/c3cc(OC)c(OC)c(OC)c3)[C@H](O)CC[C@@]2(C)[C@@H]1/C=C/C1=CCOC1=O	>165.1	> 1710	>8.5	–
23.5	–	19.7	121	–	C=C1CC[C@@H]2[C@](C)(COC(=O)c3cccs3)[C@H](O)CC[C@@]2(C)[C@@H]1C/C=C1\C=COC1=O	104.9	2470	125	20.3
